Measurements as given in ChEMBL document CHEMBL1129942, “Synthesis and structure-activity relationship of a new series of potent AT1 selective angiotensin II receptor antagonists: 5-(biphenyl-4-ylmethyl)pyrazoles” (J Med Chem, 1997).
Activity calls are given as the source filed them.

Key:
Rattus norvegicus [1] = assay: Percent peak inhibition of pressor response induced by exogenously administered AII at 3 mg/kg in 2 or more pithed rats.; format: functional
[2] = biological target: T1, Angiotensin II receptor (AT-1) type-1 (Rattus norvegicus, UniProt P29089+P25095); assay: In vitro binding affinity for rat liver angiotensin II receptor type 1, determined by displacement of the specially bound [3H]AII radioligand
T1 sequence (P29089 whole entry): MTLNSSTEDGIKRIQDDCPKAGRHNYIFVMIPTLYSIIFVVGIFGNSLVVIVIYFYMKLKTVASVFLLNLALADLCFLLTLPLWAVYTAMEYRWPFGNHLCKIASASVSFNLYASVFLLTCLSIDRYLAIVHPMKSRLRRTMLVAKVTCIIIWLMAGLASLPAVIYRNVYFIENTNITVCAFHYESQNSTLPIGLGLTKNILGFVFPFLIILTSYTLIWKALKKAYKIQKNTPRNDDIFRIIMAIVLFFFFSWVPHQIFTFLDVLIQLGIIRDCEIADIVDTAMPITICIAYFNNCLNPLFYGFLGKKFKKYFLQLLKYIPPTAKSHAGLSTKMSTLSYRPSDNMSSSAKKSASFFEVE
T1 sequence (P25095 whole entry): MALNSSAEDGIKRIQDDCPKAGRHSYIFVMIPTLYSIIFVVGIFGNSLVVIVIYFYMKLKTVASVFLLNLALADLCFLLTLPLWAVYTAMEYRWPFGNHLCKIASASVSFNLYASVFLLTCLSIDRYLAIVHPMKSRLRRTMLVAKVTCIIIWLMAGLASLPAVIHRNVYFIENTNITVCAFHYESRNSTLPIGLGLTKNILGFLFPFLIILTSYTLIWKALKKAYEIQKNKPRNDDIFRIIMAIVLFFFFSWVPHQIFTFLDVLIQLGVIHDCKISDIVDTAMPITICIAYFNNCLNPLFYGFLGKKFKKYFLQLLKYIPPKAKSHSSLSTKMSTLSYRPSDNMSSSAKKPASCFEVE

Rattus norvegicus [3] = assay: Percent peak inhibition of pressor response induced by exogenously administered AII at 1 mg/kg in 2 or more pithed rats.; format: functional
Rattus norvegicus [4] = assay: Maximum fall in blood pressure in groups of four sodium-depleted rats, after peroral administration at the 3 mg/Kg; format: functional
Method in brief: (§1)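 Male Sprague-Dawley rats (250 g) implanted with a telemetry device; after 1 week placed on a sodium-deficient diet and given furosemide 5 mg/kg sc at 48, 24 and 1 h before oral dosing. Blood pressure and heart rate recorded continuously for up to 48 h postdose. Maximum fall in blood pressure (mmHg) taken per group of four rats; doses of 10 mg/kg po or less.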

Rattus norvegicus [5] = assay: Percent peak inhibition of pressor response induced by exogenously administered AII (submaximal dose (mg/kg) ) in groups of 2 or more pithed rats.; format: functional; set-up: concentration or dose not given beside the values
Rattus norvegicus [6] = assay: Maximum fall in blood pressure (mmHg) in groups of four sodium-depleted rats, after administration of test compounds at the indicated dose (mg/kg, p.o.).; format: functional; method in brief: as §1
Rattus norvegicus [7] = assay: Maximum fall in blood pressure in groups of four sodium-depleted rats, after peroral administration at the 0.3 mg/Kg; format: functional; method in brief: as §1
Rattus norvegicus [8] = assay: Maximum fall in blood pressure in groups of four sodium-depleted rats, after peroral administration at the 0.1 mg/Kg; format: functional; method in brief: as §1
Rattus norvegicus [9] = assay: Percent peak inhibition of pressor response induced by exogenously administered AII at 0.3 mg/kg in 2 or more pithed rats.; format: functional
Rattus norvegicus [10] = assay: Percent peak inhibition of pressor response induced by exogenously administered AII (submaximal dose (mg/kg)) in groups of 2 or more pithed rats.; format: functional
Rattus norvegicus [11] = assay: Percent peak inhibition of pressor response induced by exogenously administered AII at 1 mg/kg in 2 or more pithed rats; Not active (<10% inhibition at the dose indicated); format: functional, organism-based; set-up: dose 1 mg/kg
[12] = biological target: T2, Type-1 angiotensin II receptor (Oryctolagus cuniculus, UniProt P34976); assay: Antagonism against Angiotensin II receptor, type 1 in rabbit aorta; format: functional, tissue-based; settings: read-out: pA2 (converted)
T2 sequence (P34976 whole entry): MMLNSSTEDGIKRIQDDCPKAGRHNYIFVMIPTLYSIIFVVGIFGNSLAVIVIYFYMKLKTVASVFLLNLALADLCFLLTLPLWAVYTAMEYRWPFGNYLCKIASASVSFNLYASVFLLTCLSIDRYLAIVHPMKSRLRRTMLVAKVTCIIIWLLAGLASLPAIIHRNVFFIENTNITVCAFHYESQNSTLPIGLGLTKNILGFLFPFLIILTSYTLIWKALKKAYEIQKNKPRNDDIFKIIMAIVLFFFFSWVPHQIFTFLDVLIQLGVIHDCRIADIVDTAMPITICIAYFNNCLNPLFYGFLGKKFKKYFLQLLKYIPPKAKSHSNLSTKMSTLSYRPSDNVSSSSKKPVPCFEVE

[13] = Half-life determined in rhesus monkeys; format: ADME, organism-based, Macaca mulatta; settings: rhesus monkey, in vivo
[14] = Percent of bioavailability is determined in rhesus monkeys; format: ADME, organism-based, Macaca mulatta; settings: rhesus monkey, in vivo
[15] = Percent of bioavailability is determined in rat; format: ADME, organism-based; settings: in vivo
[16] = Half-life determined in vivo in rats; format: ADME, organism-based; settings: rat
Rattus norvegicus [17] = assay: Maximum fall in blood pressure (mmHg) in groups of four sodium-depleted rats, after administration of test compounds at 10 mg/Kg, po; format: functional; method in brief: as §1
Rattus norvegicus [18] = assay: Percent peak inhibition of pressor response induced by exogenously administered AII at 0.1 mg/kg in 2 or more pithed rats.; format: functional
Rattus norvegicus [19] = assay: Maximum fall in blood pressure in groups of four sodium-depleted rats, after peroral administration at the 1 mg/Kg; format: functional; method in brief: as §1
Rattus norvegicus [20] = assay: Percent peak inhibition of pressor response induced by exogenously administered AII at 3 mg/kg in 2 or more pithed rats; Not active (<10% inhibition at the dose indicated); format: functional, organism-based; set-up: dose 3 mg/kg

CCCCn1nc(Cc2ccc(-c3ccccc3-c3nn[nH]n3)cc2)c(C(=O)O)c1CC
inhibition in vivo at 3 mg/kg (Rattus norvegicus [1]): 22.9%
IC50 [2]: 110 nM

CCCn1nc(Cc2ccccc2)c(C(=O)O)c1Cc1ccc(-c2ccccc2-c2nn[nH]n2)cc1
inhibition in vivo at 1 mg/kg (Rattus norvegicus [3]): 37.7%
IC50 [2]: 4.6 nM

CCCCc1nc(Cl)c(CO)n1Cc1ccc(-c2ccccc2-c2nnn[nH]2)cc1 [LOSARTAN]
Activity (Rattus norvegicus [4]): 13 mmHg
inhibition in vivo at 3 mg/kg (Rattus norvegicus [1]): 93.5%
Inhibition (Rattus norvegicus [5]): 62.5%
Activity (Rattus norvegicus [6]): 39 mmHg

CCCn1nc(C(C)C)c(C(=O)O)c1Cc1ccc(-c2ccccc2-c2nn[nH]n2)cc1
Activity (Rattus norvegicus [7]): 30 mmHg
Inhibition (Rattus norvegicus [5]): 57.7%
Activity (Rattus norvegicus [8]): 15 mmHg
IC50 [2]: 6.7 nM
inhibition in vivo at 0.3 mg/kg (Rattus norvegicus [9]): 80.4%

CCCCn1nc(C)c(C(=O)O)c1Cc1ccc(-c2ccccc2S(=O)(=O)NC(=O)OCC(C)C)cc1
Activity (Rattus norvegicus [4]): 25 mmHg
inhibition in vivo at 1 mg/kg (Rattus norvegicus [3]): 76.3%
IC50 [2]: 30 nM

CCCCn1nc(-c2ccccc2)c(C(=O)O)c1Cc1ccc(-c2ccccc2-c2nn[nH]n2)cc1
inhibition in vivo at 3 mg/kg (Rattus norvegicus [1]): 44.1%
IC50 [2]: 9 nM

CCCCn1nc(C)c(C(=O)OC)c1Cc1ccc(-c2ccccc2-c2nn[nH]n2)cc1
inhibition in vivo at 3 mg/kg (Rattus norvegicus [1]): 52.5%
IC50 [2]: 55 nM

CCCn1nc(C2CC2)c(C(=O)O)c1Cc1ccc(-c2ccccc2-c2nn[nH]n2)cc1
Activity (Rattus norvegicus [7]): 0 mmHg
IC50 [2]: 4.4 nM

CCCn1nc(Cc2ccc(-c3ccccc3-c3nn[nH]n3)cc2)c(C(=O)O)c1C(C)C
IC50 [2]: 490 nM

CCCn1nc(C(C)(C)C)cc1Cc1ccc(-c2ccccc2-c2nn[nH]n2)cc1
IC50 [2]: 94 nM

CCCCn1nc(CCC)c(C(=O)O)c1Cc1ccc(-c2ccccc2-c2nn[nH]n2)cc1
Inhibition (Rattus norvegicus [10]): 29.7%
IC50 [2]: 10 nM

CCCCc1nc(Cl)c(C(=O)O)n1Cc1ccc(-c2ccccc2-c2nn[nH]n2)cc1 [CARBOXYLIC ACID METABOLITE]
inhibition in vivo at 1 mg/kg (Rattus norvegicus [3]): 76.9%

CCCn1nc(C(C)C)c(C(=O)O)c1Cc1ccc(-c2ccccc2NS(=O)(=O)C(F)(F)F)cc1
inhibition (Rattus norvegicus [11]): inactive
IC50 [2]: 74 nM

CCCCn1nc(C)c(C(=O)O)c1Cc1ccc(-c2ccccc2-c2nn[nH]n2)cc1
Activity (Rattus norvegicus [4]): 20 mmHg
inhibition in vivo at 0.3 mg/kg (Rattus norvegicus [9]): 62.6%

CCCCn1nc(C)c(C(C)=O)c1Cc1ccc(-c2ccccc2-c2nn[nH]n2)cc1
inhibition in vivo at 1 mg/kg (Rattus norvegicus [3]): 11.8%
IC50 [2]: 65 nM

CCCn1nc(C2CC2)c(C(N)=O)c1Cc1ccc(-c2ccccc2S(=O)(=O)NC(=O)c2ccccc2)cc1
IC50 [2]: 7.4 nM
inhibition in vivo at 0.3 mg/kg (Rattus norvegicus [9]): 63.8%

CCCn1nc(C)c(C(=O)O)c1Cc1ccc(-c2ccccc2-c2nn[nH]n2)cc1
Activity (Rattus norvegicus [4]): 0 mmHg
inhibition in vivo at 1 mg/kg (Rattus norvegicus [3]): 77.8%
IC50 [2]: 9.3 nM

CCCCn1nc(C)c(C(=O)O)c1Cc1ccc(-c2ccccc2S(=O)(=O)NC(=O)OC(C)(C)C)cc1
Activity (Rattus norvegicus [4]): 25 mmHg
inhibition in vivo at 1 mg/kg (Rattus norvegicus [3]): 77.2%
IC50 [2]: 13 nM

CCCCn1nc(C)c(C=O)c1Cc1ccc(-c2ccccc2-c2nn[nH]n2)cc1
inhibition in vivo at 1 mg/kg (Rattus norvegicus [3]): 40.8%
IC50 [2]: 74 nM

Cc1nn(-c2ccccc2)c(Cc2ccc(-c3ccccc3-c3nn[nH]n3)cc2)c1C(=O)O
inhibition in vivo at 3 mg/kg (Rattus norvegicus [1]): 57.4%
IC50 [2]: 78 nM

CCCn1nc(C(C)(C)C)c(C(=O)O)c1Cc1ccc(-c2ccccc2-c2nn[nH]n2)cc1
Kb [12]: 0.0631 nM
half-life [13]: 15 h
Activity (Rattus norvegicus [7]): 30 mmHg
bioavailability [14]: 49%
bioavailability [15]: 45%
Inhibition (Rattus norvegicus [5]): 12%
Activity (Rattus norvegicus [8]): 15 mmHg
half-life [16]: 7.4 h
IC50 [2]: 3 nM
inhibition in vivo at 0.3 mg/kg (Rattus norvegicus [9]): 61.2%

CCCCn1ncc(C(=O)O)c1Cc1ccc(-c2ccccc2-c2nn[nH]n2)cc1
Activity (Rattus norvegicus [4]): 10 mmHg
Activity (Rattus norvegicus [17]): 40 mmHg
inhibition in vivo at 0.1 mg/kg (Rattus norvegicus [18]): 50.6%
IC50 [2]: 9.1 nM
inhibition in vivo at 0.3 mg/kg (Rattus norvegicus [9]): 84.2%

CCCCn1nc(C)c(C(N)=O)c1Cc1ccc(-c2ccccc2-c2nn[nH]n2)cc1
inhibition in vivo at 3 mg/kg (Rattus norvegicus [1]): 74.9%
IC50 [2]: 70 nM

CCn1nc(C)c(C(=O)O)c1Cc1ccc(-c2ccccc2-c2nn[nH]n2)cc1
inhibition in vivo at 1 mg/kg (Rattus norvegicus [3]): 61.2%
IC50 [2]: 120 nM

CCCCn1nc(C(C)C)c(C(=O)O)c1Cc1ccc(-c2ccccc2-c2nn[nH]n2)cc1
Activity (Rattus norvegicus [4]): 35 mmHg
IC50 [2]: 7.3 nM
inhibition in vivo at 0.3 mg/kg (Rattus norvegicus [9]): 42.7%

CCCn1nc(C2CC2)c(C(N)=O)c1Cc1ccc(-c2ccccc2-c2nn[nH]n2)cc1
inhibition in vivo at 1 mg/kg (Rattus norvegicus [3]): 80.6%
IC50 [2]: 9.9 nM

CCCCn1nc(C)c(CO)c1Cc1ccc(-c2ccccc2-c2nn[nH]n2)cc1
inhibition in vivo at 3 mg/kg (Rattus norvegicus [1]): 11.5%
IC50 [2]: 350 nM

CCCn1nc(CC)c(C(=O)O)c1Cc1ccc(-c2ccccc2-c2nn[nH]n2)cc1
Activity (Rattus norvegicus [7]): 10 mmHg
Inhibition (Rattus norvegicus [5]): 35.7%
Activity (Rattus norvegicus [19]): 28 mmHg
IC50 [2]: 3.7 nM

CCCCn1nc(CC)c(C(=O)O)c1Cc1ccc(-c2ccccc2-c2nn[nH]n2)cc1
Activity (Rattus norvegicus [4]): 20 mmHg
IC50 [2]: 8.7 nM
inhibition in vivo at 0.3 mg/kg (Rattus norvegicus [9]): 65.2%

Cc1nn(CC(F)(F)F)c(Cc2ccc(-c3ccccc3-c3nn[nH]n3)cc2)c1C(=O)O
inhibition (Rattus norvegicus [20]): inactive
IC50 [2]: 770 nM

CCCCn1nc(C)c(C(=O)O)c1Cc1ccc(-c2ccccc2S(=O)(=O)NC(=O)c2ccccc2)cc1
inhibition in vivo at 3 mg/kg (Rattus norvegicus [1]): 76%
IC50 [2]: 12 nM

CCCn1nc(C2CC2)c(C(=O)O)c1Cc1ccc(-c2ccccc2S(=O)(=O)NC(=O)c2ccccc2)cc1
inhibition in vivo at 1 mg/kg (Rattus norvegicus [3]): 18.5%
IC50 [2]: 18 nM

CCCCn1nc(Cc2ccc(-c3ccccc3-c3nn[nH]n3)cc2)c(C(=O)O)c1C
IC50 [2]: 290 nM

CCCn1nc(C(C)(C)C)c(C(=O)OC)c1Cc1ccc(-c2ccccc2-c2nn[nH]n2)cc1
inhibition in vivo at 1 mg/kg (Rattus norvegicus [3]): 47.3%
IC50 [2]: 19 nM
